Results collected from several papers.
Lines come from different studies, so protocols differ.

Structure (SMILES) | test | system | conditions | endpoint | value
COc1cc(C(=O)N2CC[C@@H](O)[C@@H](N)C2)cc2nc(-c3cc4ccccc4n3CC3CC3)n(C)c12 | HPLC | – | pH 7.4 | chromatographic logD | 3.7
CC(C)C[C@@H]1NC(=O)[C@@H]2CSSC[C@@H](C(=O)NCC(N)=O)NC(=O)[C@H](Cc3ccccc3)NC(=O)CNC(=O)[C@H](CC(N)=O)NC(=O)[C@@H]3CCCN3C(=O)CNC(=O)[C@@H]3CSSC[C@H](NC(=O)[C@H](CO)NC(=O)[C@H]([C@@H](C)O)NC(=O)[C@@H]4CCCN4C(=O)[C@H](C)NC(=O)[C@H](Cc4c[nH]c5ccccc45)NC(=O)[C@H](CC(=O)O)NC(=O)CNC(=O)[C@H](CCCNC(=N)N)NC(=O)CNC(=O)[C@H](CCC(N)=O)NC(=O)[C@@H]4CCCN4C(=O)[C@@H](NC(=O)CNC(=O)c4ccc(F)cc4)CSSC[C@H](NC(=O)CNC(=O)[C@H](C)NC1=O)C(=O)N[C@@H](C(C)C)C(=O)N3)C(=O)N[C@@H](CO)C(=O)N[C@@H](CCC(N)=O)C(=O)N[C@@H](CC(=O)O)C(=O)N[C@@H](CO)C(=O)N[C@@H](CC(=O)O)C(=O)N2 | shake flask | PBS | pH 7.4 | logD | -1.68
Clc1ccc(COc2cc(OC[C@@H]3CCCN3)cnc2Cl)cn1 | shake flask | aqueous buffer | pH 7.4 | logD | 1.9
Cc1c(C(=O)NN2CCCCC2)nc(-c2ccc(Cl)cc2Cl)n1-c1ccc(OCCCC(F)(F)F)cc1 | shake flask | aqueous buffer | pH 7.4 | logD | > 5.5
O=c1c(O)c(NCc2ccccc2)c1=O | shake flask | aqueous buffer | 1 h, pH 7.4 | logD | -1.4
C=CC1=C(C)C2=Cc3c(C=C)c(C)c4[n]3[Fe]([Cl])[n]3c(c(C)c(CCC(=O)O)c3=CC3=NC(=C4)C(C)=C3CCC(=O)O)=CC1=N2 | shake flask | aqueous buffer | pH 9 | logD | 0.463
Cc1c(C(=O)NN2CCCCC2)nc(-c2ccc(Cl)cc2Cl)n1-c1ccc(OCCCF)cc1 | shake flask | aqueous buffer | pH 7.4 | logD | 5.3
O=C(O)CN1CCC(Oc2ccc([C@H]3CC[C@]4(CC3)OOC3(O4)C4CC5CC(C4)CC3C5)cc2)CC1 (stereo partly drawn) | HPLC | – | pH 7.4 | chromatographic logD | 3 to 3.3
CN1CCC[C@H]1COc1cnc(Cl)c(OCc2ccc(Cl)nc2)c1 | shake flask | aqueous buffer | pH 7.4 | logD | 2.2
